# Tests used:
# Settings in all cases: stereoisomer not certain
# OR52D1 (Homo sapiens) = biological target: T1, OR52D1 (Homo sapiens) (UniProt Q9H346)
# T1 sequence (whole entry): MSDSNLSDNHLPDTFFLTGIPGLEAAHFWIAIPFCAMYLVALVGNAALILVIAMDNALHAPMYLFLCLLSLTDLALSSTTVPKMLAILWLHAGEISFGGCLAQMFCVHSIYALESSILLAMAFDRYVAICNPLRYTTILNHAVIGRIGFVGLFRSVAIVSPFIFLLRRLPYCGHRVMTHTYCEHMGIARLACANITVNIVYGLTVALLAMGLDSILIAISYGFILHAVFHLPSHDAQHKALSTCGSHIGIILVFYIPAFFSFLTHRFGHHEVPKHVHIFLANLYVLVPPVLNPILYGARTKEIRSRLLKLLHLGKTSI
# Method in brief: (§1)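 Each receptor–molecule pair is labelled responsive or non-responsive (inactive) according to whether the original authors judged the measured signal statistically different from baseline. The data were taken from the main text and supplementary material of published papers and checked for typos and inconsistencies. Assay methods differed by source, with transient luciferase assays in mammalian cell lines being common.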
# OR51L1 (Homo sapiens) = biological target: T2, OR51L1 (Homo sapiens) (UniProt Q8NGJ5)
# T2 sequence (whole entry): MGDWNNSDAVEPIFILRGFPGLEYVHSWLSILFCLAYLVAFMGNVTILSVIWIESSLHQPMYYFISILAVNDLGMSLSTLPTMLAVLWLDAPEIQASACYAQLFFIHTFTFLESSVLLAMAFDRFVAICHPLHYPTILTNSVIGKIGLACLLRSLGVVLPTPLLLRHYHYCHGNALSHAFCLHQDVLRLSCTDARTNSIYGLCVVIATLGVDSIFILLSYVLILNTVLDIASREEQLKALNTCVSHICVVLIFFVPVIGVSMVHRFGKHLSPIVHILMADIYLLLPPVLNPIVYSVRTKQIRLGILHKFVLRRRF
# Method in brief: as §1
# OR52A1 (Homo sapiens) = biological target: T3, OR52A1 (Homo sapiens) (UniProt Q9UKL2)
# T3 sequence (whole entry): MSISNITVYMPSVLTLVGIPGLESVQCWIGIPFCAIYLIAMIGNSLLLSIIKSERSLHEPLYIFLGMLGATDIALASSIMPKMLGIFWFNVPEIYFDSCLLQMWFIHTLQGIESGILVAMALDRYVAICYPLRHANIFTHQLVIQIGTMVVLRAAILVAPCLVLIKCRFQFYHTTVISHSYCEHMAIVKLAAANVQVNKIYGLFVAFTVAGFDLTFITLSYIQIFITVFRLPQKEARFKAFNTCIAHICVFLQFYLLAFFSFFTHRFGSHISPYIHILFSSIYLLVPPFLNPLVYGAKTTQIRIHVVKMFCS
# Method in brief: as §1
# OR52B2 (Homo sapiens) = biological target: T4, OR52B2 (Homo sapiens) (UniProt Q96RD2)
# T4 sequence (whole entry): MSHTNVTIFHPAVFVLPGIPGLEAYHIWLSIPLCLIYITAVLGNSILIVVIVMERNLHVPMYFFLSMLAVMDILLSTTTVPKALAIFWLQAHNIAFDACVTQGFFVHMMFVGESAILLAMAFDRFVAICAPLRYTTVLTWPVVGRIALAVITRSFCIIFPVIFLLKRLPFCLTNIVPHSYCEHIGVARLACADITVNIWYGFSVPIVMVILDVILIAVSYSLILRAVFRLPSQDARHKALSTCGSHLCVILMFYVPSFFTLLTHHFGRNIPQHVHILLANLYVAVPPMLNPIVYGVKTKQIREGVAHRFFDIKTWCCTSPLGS
# Method in brief: as §1
# 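Also: active if original authors judged signal statistically different from baseline.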
smiles,measurement,setting,value
CC=Cc1ccc(OC)cc1,odorant receptor agonist call,OR52D1 (Homo sapiens),active
CCCCCCCC(=O)[O-].[H+],odorant receptor agonist call,OR51L1 (Homo sapiens),inactive
same,odorant receptor agonist call,OR52D1 (Homo sapiens),active
CCCCCCCC(C)=O,odorant receptor agonist call,OR51L1 (Homo sapiens),inactive
same,odorant receptor agonist call,OR52D1 (Homo sapiens),inactive
CC(=O)OCc1ccccc1,odorant receptor agonist call,OR51L1 (Homo sapiens),inactive
CCCCCCCC(=O)OC,odorant receptor agonist call,OR52D1 (Homo sapiens),inactive
CCCCCCCCCCO,odorant receptor agonist call,OR51L1 (Homo sapiens),inactive
same,odorant receptor agonist call,OR52D1 (Homo sapiens),inactive
CCOC(=O)C(C)C,odorant receptor agonist call,OR51L1 (Homo sapiens),inactive
same,odorant receptor agonist call,OR52D1 (Homo sapiens),inactive
CCCCCCC(C)=O,odorant receptor agonist call,OR51L1 (Homo sapiens),inactive
same,odorant receptor agonist call,OR52D1 (Homo sapiens),inactive
CCCCCC=O,odorant receptor agonist call,OR51L1 (Homo sapiens),inactive
same,odorant receptor agonist call,OR52D1 (Homo sapiens),inactive
O=c1ccc2ccccc2o1,odorant receptor agonist call,OR51L1 (Homo sapiens),inactive
same,odorant receptor agonist call,OR52D1 (Homo sapiens),inactive
CCCCCCCCCCCC=O,odorant receptor agonist call,OR52D1 (Homo sapiens),inactive
c1ccccc1,odorant receptor agonist call,OR51L1 (Homo sapiens),inactive
CCCCCCCCCC(=O)OCC,odorant receptor agonist call,OR52D1 (Homo sapiens),inactive
CCCCCCCCC(=O)OCC,odorant receptor agonist call,OR52D1 (Homo sapiens),inactive
CC(C)=CCCC(C)CCO (stereo not drawn),odorant receptor agonist call,OR51L1 (Homo sapiens),inactive
CCCCOC(=O)C(C)OC(=O)CCC (stereo not drawn),odorant receptor agonist call,OR51L1 (Homo sapiens),inactive
CCCCCO,odorant receptor agonist call,OR51L1 (Homo sapiens),inactive
CCCCCC(=O)CC,odorant receptor agonist call,OR51L1 (Homo sapiens),inactive
same,odorant receptor agonist call,OR52D1 (Homo sapiens),active
CCCCCCCCC(=O)OC,odorant receptor agonist call,OR52D1 (Homo sapiens),inactive
CCCCCCCCC(=O)O,odorant receptor agonist call,OR51L1 (Homo sapiens),inactive
same,odorant receptor agonist call,OR52A1 (Homo sapiens),inactive
same,odorant receptor agonist call,OR52B2 (Homo sapiens),inactive
same,odorant receptor agonist call,OR52D1 (Homo sapiens),active
CCCCC(=O)O,odorant receptor agonist call,OR51L1 (Homo sapiens),inactive
CCCCCCCCC(C)=O,odorant receptor agonist call,OR52D1 (Homo sapiens),active
CCCCOC=O,odorant receptor agonist call,OR51L1 (Homo sapiens),inactive
CC(C)=CCCC(C)=CCO,odorant receptor agonist call,OR51L1 (Homo sapiens),inactive
same,odorant receptor agonist call,OR52D1 (Homo sapiens),inactive
CC(=O)C=CC1=C(C)CCCC1(C)C,odorant receptor agonist call,OR52D1 (Homo sapiens),active
c1cscn1,odorant receptor agonist call,OR52D1 (Homo sapiens),active
CCCCCCC(=O)[O-].[H+],odorant receptor agonist call,OR51L1 (Homo sapiens),inactive
same,odorant receptor agonist call,OR52D1 (Homo sapiens),active
CCCCCCCCCO,odorant receptor agonist call,OR51L1 (Homo sapiens),inactive
same,odorant receptor agonist call,OR52D1 (Homo sapiens),active
CCCCCCCCCC(=O)[O-].[H+],odorant receptor agonist call,OR51L1 (Homo sapiens),inactive
same,odorant receptor agonist call,OR52D1 (Homo sapiens),inactive
CCCCCCO,odorant receptor agonist call,OR51L1 (Homo sapiens),inactive
same,odorant receptor agonist call,OR52D1 (Homo sapiens),inactive
CCC(=O)O,odorant receptor agonist call,OR51L1 (Homo sapiens),inactive
same,odorant receptor agonist call,OR52D1 (Homo sapiens),active

# Reference: the M2OR odorant receptor database
